From ChEMBL document CHEMBL3616436, “Synthesis, cytotoxicity and antimicrobial activity of thiourea derivatives incorporating 3-(trifluoromethyl)phenyl moiety” (Eur J Med Chem, 2015)
In brackets after ≈: the same amount, converted by molar mass. Activity calls are given as the source filed them. The calls are words filed in the database; no cut-off is given here.

Tests used:
[1] = tested on: Vesicular stomatitis virus; test: Antiviral activity against Vesicular stomatitis virus ATCC VR 1540 infected in African green monkey Vero 76 cells assessed as reduction of virus-plaque formation after 2 days by crystal violet staining; assay type: functional, organism-based; details: ATCC VR 1540, Vero, 48 h
[2] = tested on: Staphylococcus epidermidis; test: Antimicrobial activity against Staphylococcus epidermidis ATCC 12228 at 400 ug after 18 hrs by disc-diffusion method; assay type: functional; details: ATCC 12228, 18 h, read-out: IZ
Procedure, shortened: (§1)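 Disc diffusion on Mueller-Hinton II agar per CLSI; 9 mm paper discs loaded with 400 µg compound from DMSO solution, dried, placed on agar; growth inhibition zone diameter read after 18 h at 35°C.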

[3] = tested on: Micrococcus luteus; test: Antimicrobial activity against Micrococcus luteus ATCC 10240 at 400 ug after 18 hrs by disc-diffusion method; assay type: functional; details: ATCC 10240, 18 h, read-out: IZ; procedure, shortened: as §1
[4] = tested on: Staphylococcus aureus; test: Antimicrobial activity against Staphylococcus aureus ATCC 29213 after 18 hrs by twofold serial microdilution method; assay type: functional; details: ATCC 29213, 18 h
[5] = tested on: Coxsackievirus B5; test: Antiviral activity against Human coxsackievirus B5 ATCC VR-29 infected in African green monkey Vero 76 cells assessed as reduction of virus-plaque formation after 3 days by crystal violet staining; assay type: functional, organism-based; details: Enterovirus B, ATCC VR-29, Vero, 72 h
Procedure, shortened: (§2)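 Plaque reduction: Vero-76 at 2x10^5 cells/well grown to confluent monolayers, infected 2 h at 50–100 PFU/well; after removing unadsorbed virus, overlay of D-MEM, 1% inactivated FBS, 0.75% methylcellulose with or without serial compound dilutions; 3 days at 37°C, fixed and stained with crystal violet in 50% ethanol, plaques counted; EC50 by linear regression.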

[6] = tested on: Staphylococcus aureus; test: Antimicrobial activity against Staphylococcus aureus ATCC 29213 at 400 ug after 18 hrs by disc-diffusion method; assay type: functional; details: ATCC 29213, 18 h, read-out: IZ; procedure, shortened: as §1
[7] = Cytotoxicity against African green monkey Vero 76 cells assessed as cell viability after 48 to 96 hrs by crystal violet staining; assay type: cell-based; details: chlorocebus sabaeus
[8] = Cytotoxicity against human MT4 cells; assay type: cell-based
[9] = tested on: Mycobacterium tuberculosis; test: Antimycobacterial activity against drug-sensitive Mycobacterium tuberculosis Spec. 192; assay type: functional
Procedure, shortened: (§3)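 Classical test-tube successive-dilution method in Youmans' modification of Proskauer and Beck liquid medium with 10% bovine serum. Inoculum came from 14-day cultures. DMSO stock was 10 mg/mL, diluted geometrically in medium. Tubes were incubated at 37 °C. Concentrations tested were 3.1, 6.2, 12.5, 25, 50 and 100 µg/ml. MIC is the minimum concentration inhibiting growth relative to compound-free tubes.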

[10] = tested on: Staphylococcus epidermidis; test: Antimicrobial activity against Staphylococcus epidermidis ATCC 35984 after 18 hrs by twofold serial microdilution method; assay type: functional; details: ATCC 35984, 18 h
[11] = tested on: Vaccinia virus; test: Antiviral activity against Human Vaccinia virus ATCC VR-1549 infected in African green monkey Vero 76 cells assessed as reduction of virus-plaque formation after 3 days by crystal violet staining; assay type: functional, organism-based; details: Orthopoxvirus vaccinia, ATCC VR-1549, Vero, 72 h
[12] = tested on: Yellow fever virus; test: Antiviral activity against Yellow fever virus 17D infected in BHK cells assessed as protection against virus-induced cytopathogenicity after 3 to 4 days by MTT assay; assay type: functional, cell-based
[13] = tested on: Poliovirus 1; test: Antiviral activity against Poliovirus type 1 ATCC VR-1562 infected in African green monkey Vero 76 cells assessed as reduction of virus-plaque formation after 2 days by crystal violet staining; assay type: functional, organism-based; details: Enterovirus C, ATCC VR-1562, Vero, 48 h
[14] = tested on: Staphylococcus aureus; test: Antimicrobial activity against Staphylococcus aureus ATCC 6538 after 18 hrs by twofold serial microdilution method; assay type: functional; details: ATCC 6538, 18 h
[15] = tested on: Staphylococcus aureus; test: Antimicrobial activity against Staphylococcus aureus ATCC 25923 after 18 hrs by twofold serial microdilution method; assay type: functional; details: ATCC 25923, 18 h
[16] = tested on: Staphylococcus aureus; test: Antimicrobial activity against Staphylococcus aureus NCTC 4163 after 18 hrs by twofold serial microdilution method; assay type: functional; details: NCTC 4163, 18 h
[17] = tested on: Bacillus subtilis; test: Antimicrobial activity against Bacillus subtilis ATCC 6633 at 400 ug after 18 hrs by disc-diffusion method; assay type: functional; details: ATCC 6633, 18 h, read-out: IZ; procedure, shortened: as §1
[18] = tested on: Staphylococcus aureus; test: Antimicrobial activity against Staphylococcus aureus ATCC 25923 at 400 ug after 18 hrs by disc-diffusion method; assay type: functional; details: ATCC 25923, 18 h, read-out: IZ; procedure, shortened: as §1
[19] = tested on: Mycobacterium tuberculosis; test: Antimycobacterial activity against Mycobacterium tuberculosis H37Rv ATCC 25618; assay type: functional; procedure, shortened: as §3
[20] = tested on: Enterococcus hirae; test: Antimicrobial activity against Enterococcus hirae ATCC 10541 at 400 ug after 18 hrs by disc-diffusion method; assay type: functional; details: ATCC 10541, 18 h, read-out: IZ; procedure, shortened: as §1
[21] = tested on: Human alphaherpesvirus 1; test: Antiviral activity against Human herpesvirus 1 KOS ATCC VR-1493 infected in African green monkey Vero 76 cells assessed as reduction of virus-plaque formation after 3 days by crystal violet staining; assay type: functional, organism-based; details: Human alphaherpesvirus 1, KOS ATCC VR1493, Vero, 72 h; procedure, shortened: as §2
[22] = tested on: Bacillus cereus; test: Antimicrobial activity against Bacillus cereus ATCC 11778 at 400 ug after 18 hrs by disc-diffusion method; assay type: functional; details: ATCC 11778, 18 h, read-out: IZ; procedure, shortened: as §1
[23] = tested on: Staphylococcus aureus; test: Antimicrobial activity against Staphylococcus aureus ATCC 6538 at 400 ug after 18 hrs by disc-diffusion method; assay type: functional; details: ATCC 6538, 18 h, read-out: IZ; procedure, shortened: as §1
[24] = tested on: Micrococcus luteus; test: Antimicrobial activity against Micrococcus luteus ATCC 9341 at 400 ug after 18 hrs by disc-diffusion method; assay type: functional; details: ATCC 9341, 18 h, read-out: IZ; procedure, shortened: as §1
[25] = tested on: Staphylococcus aureus; test: Antimicrobial activity against Staphylococcus aureus NCTC 4163 at 400 ug after 18 hrs by disc-diffusion method; assay type: functional; details: NCTC 4163, 18 h, read-out: IZ; procedure, shortened: as §1
[26] = Cytotoxicity against BHK cells assessed as cell viability after 48 to 96 hrs by MTT assay; assay type: cell-based, Mesocricetus auratus; details: hamster
[27] = tested on: Proteus vulgaris; test: Antimicrobial activity against Proteus vulgaris NCTC 4635 at 400 ug after 18 hrs by disc-diffusion method; assay type: functional; procedure, shortened: as §1
[28] = tested on: Enterococcus faecalis; test: Antimicrobial activity against Enterococcus faecalis ATCC 29212 at 400 ug after 18 hrs by disc-diffusion method; assay type: functional; procedure, shortened: as §1
[29] = Cytotoxicity against bovine MDBK cells assessed as cell viability after 48 to 96 hrs by MTT assay; assay type: cell-based, Bos taurus; details: cattle
[30] = tested on: Mammalian orthoreovirus 1; test: Antiviral activity against Reovirus type-1 ATCC VR-214 infected in BHK cells assessed as protection against virus-induced cytopathogenicity after 3 to 4 days by MTT assay; assay type: functional, cell-based; details: Mammalian orthoreovirus 1, ATCC VR-214, BHK
Procedure, shortened: (§4)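 Cells seeded in 96-well plates (BHK 5x10^4, MDBK 3x10^4 cells/well), grown overnight to confluence, infected at m.o.i. 0.01 (BHK for Reo-1, MDBK for BVDV); serial compound dilutions in maintenance medium with 0.5% inactivated FBS added after 1 h; viability by MTT after 3–4 days at 37°C; EC50 for 50% protection by linear regression.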

[31] = tested on: Human immunodeficiency virus 1; test: Antiviral activity against HIV1 3B infected in human MT4 cells assessed as protection against virus-induced cytopathogenicity by MTT assay; assay type: functional, organism-based; details: Human immunodeficiency virus 1, 3B
[32] = tested on: Staphylococcus epidermidis; test: Antimicrobial activity against Staphylococcus epidermidis ATCC 12228 after 18 hrs by twofold serial microdilution method; assay type: functional; details: ATCC 12228, 18 h
[33] = tested on: Staphylococcus epidermidis; test: Antimicrobial activity against Staphylococcus epidermidis ATCC 35984 at 400 ug after 18 hrs by disc-diffusion method; assay type: functional; details: ATCC 35984, 18 h, read-out: IZ; procedure, shortened: as §1
[34] = Antiviral activity against Bovine viral diarrhea virus 1-NADL ATCC VR-534 infected in MDBK cells assessed as protection against virus-induced cytopathogenicity after 3 to 4 days by MTT assay; assay type: functional, cell-based; details: Bovine viral diarrhea virus isolates and strains, ATCC VR-534, MDBK; procedure, shortened: as §4

SMILES	EC50 [1] [µM]	zone of inhibition at 400 µg/disc [2] [mm]	zone of inhibition at 400 µg/disc [3] [mm]	MIC [4] [µg/mL]	EC50 [5] [µM]	zone of inhibition at 400 µg/disc [6] [mm]	CC50 [7] [µM]	CC50 [8] [µM]	MIC [9] [µg/mL]	MIC [10] [µg/mL]	EC50 [11] [µM]	EC50 [12] [µM]	EC50 [13] [µM]	MIC [14] [µg/mL]	MIC [15] [µg/mL]	MIC [16] [µg/mL]	zone of inhibition at 400 µg/disc [17] [mm]	zone of inhibition at 400 µg/disc [18] [mm]	MIC [19] [µg/mL]	zone of inhibition at 400 µg/disc [20] [mm]	also measured
FC(F)(F)c1cccc(NC(=S)NCc2ccco2)c1	> 50	12	13	256 (≈ 852 µM)	> 50	19	50	43	> 100	512 (≈ 1700 µM)	> 50	> 48	> 50	256 (≈ 852 µM)	256 (≈ 852 µM)	256 (≈ 852 µM)	15	14	> 100	13	EC50 [21]: > 50 µM; zone of inhibition at 400 µg/disc [22]: 13 mm; zone of inhibition at 400 µg/disc [23]: 14 mm; zone of inhibition at 400 µg/disc [24]: 13 mm; zone of inhibition at 400 µg/disc [25]: 14 mm; CC50 [26]: 48 µM; inhibition zone (IZ) [27]: inactive; zone of inhibition at 400 µg/disc ([28]; ATCC 29212, 18 h, read-out: IZ): 0 mm; CC50 [29]: > 100 µM; EC50 [30]: > 48 µM; EC50 [31]: > 43 µM; MIC [32]: 256 µg/mL (≈ 852 µM); zone of inhibition at 400 µg/disc [33]: 13 mm; EC50 [34]: > 100 µM
NNC(=O)c1ccncc1 [ISONIAZID]	–	–	–	–	–	–	–	–	12.5 (≈ 91.1 µM)	–	–	–	–	–	–	–	–	–	6.25 (≈ 45.6 µM)	–	–
CCNC(=S)Nc1cccc(C(F)(F)F)c1	> 100	14	13	256 (≈ 1030 µM)	> 100	19	> 100	> 100	> 100	512 (≈ 2060 µM)	> 100	> 100	> 100	256 (≈ 1030 µM)	128 (≈ 516 µM)	256 (≈ 1030 µM)	15	15	> 100	13	EC50 [21]: > 100 µM; zone of inhibition at 400 µg/disc [22]: 15 mm; zone of inhibition at 400 µg/disc [23]: 14 mm; zone of inhibition at 400 µg/disc [24]: 13 mm; zone of inhibition at 400 µg/disc [25]: 14 mm; CC50 [26]: > 100 µM; inhibition zone (IZ) [27]: inactive; inhibition zone (IZ) [28]: inactive; CC50 [29]: > 100 µM; EC50 [30]: > 100 µM; EC50 [31]: > 100 µM; MIC [32]: 256 µg/mL (≈ 1030 µM); zone of inhibition at 400 µg/disc [33]: 13 mm; EC50 [34]: > 100 µM
